# Source: ChEMBL document CHEMBL3526070, “Mass balance study of [¹⁴C]eribulin in patients with advanced solid tumors” (Drug Metab Dispos, 2012)
# What was measured:
# Homo sapiens [1] = test: Drug excretion in cancer patient treated with [14C]eribulin acetate at 2 mg, iv administered as bolus infusion for 2 to 5 mins after 168 hrs by LC-MS/MS analysis; type: ADME, organism-based; settings: in vivo
# In short: (§1)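 Patients got a ~2 mg (~80 µCi) 14C-eribulin IV bolus over 2-5 min. Urine was collected in 6 h periods to 48 h, then in 24 h periods. All faeces were collected and homogenised until daily recovery was <1% of dose; four patients continued to 312 h. Unchanged eribulin was measured by LC-MS/MS (faeces 0.1–25 µg/g) and total radioactivity by LSC. Results are % of the administered dose, mean ± SD.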
# Homo sapiens [2] = test: Dose-normalized AUC (0 to infinity) in cancer patient plasma at 2 mg, iv administered as bolus infusion for 2 to 5 mins by LC-MS/MS analysis/liquid scintillation counting; type: ADME, organism-based; settings: in vivo
# In short: (§2)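 Single ~2 mg (~80 µCi) 14C-eribulin IV bolus over 2-5 min in 6 cancer patients; actual doses were 1.75-3.01 mg. Plasma eribulin was measured by LC-MS/MS and total radioactivity by liquid scintillation counting with quench correction. Cmax, AUC0-t and AUC0-∞ came from non-compartmental analysis and were divided by the actual dose. TRA AUC0-∞ used n=5.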
# [3] = Clearance in cancer patient at 2 mg, iv administered as bolus infusion for 2 to 5 mins by LC-MS/MS analysis; type: ADME, organism-based; settings: human, in vivo
# In short: (§3)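 Six patients with advanced solid tumours received a single ~2 mg (~80 µCi) 14C-eribulin IV bolus over 2-5 min. Plasma was sampled from pre-dose to 168 h after end of infusion, using lithium-heparin tubes centrifuged at 4 °C. Eribulin was quantified by validated LC-MS/MS (m/z 730→712) and corrected ×2.03 for total eribulin. CL, CLr and Vz came from non-compartmental analysis. Values are mean ± SD, n=6.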
# Homo sapiens [4] = test: Dose-normalized AUC (0 to t) in cancer patient plasma at 2 mg, iv administered as bolus infusion for 2 to 5 mins by LC-MS/MS analysis/liquid scintillation counting; type: ADME, organism-based; settings: in vivo; in short: as §2
# [5] = Terminal half life in breast cancer patient; type: ADME, organism-based; settings: human, in vivo; read-out: beta t1/2 (converted)
# Homo sapiens [6] = test: Apparent volume of distribution in the terminal phase in cancer patient at 2 mg, iv administered as bolus infusion for 2 to 5 mins by LC-MS/MS analysis; type: ADME, organism-based; settings: in vivo; in short: as §3
# Homo sapiens [7] = test: Drug excretion in cancer patient treated with [14C]eribulin acetate at 2 mg, iv administered as bolus infusion for 2 to 5 mins after 312 hrs by LC-MS/MS analysis; type: ADME, organism-based; settings: in vivo; in short: as §1
# [8] = Renal clearance in cancer patient at 2 mg, iv administered as bolus infusion for 2 to 5 mins by LC-MS/MS analysis; type: ADME, organism-based, Kidney; settings: human, in vivo; in short: as §3
# [9] = Drug excretion in patient urine assessed as unchanged compound level at 0.25 to 1.4 mg/m2 administered 1 hr, iv infusion after 72 hrs; type: ADME, organism-based; settings: human, read-out: Drug excretion
# Homo sapiens [10] = test: Dose-normalized Cmax in cancer patient plasma at 2 mg, iv administered as bolus infusion for 2 to 5 mins by LC-MS/MS analysis/liquid scintillation counting; type: ADME, organism-based; settings: in vivo; in short: as §2
# [11] = Drug excretion in patient urine assessed as unchanged compound at 0.25 to 4 mg/m2 administered 1 hr, iv infusion every 21 days after 72 hrs; type: ADME, organism-based; settings: human, read-out: Drug excretion
# Homo sapiens [12] = test: Dose-normalized Cmax in cancer patient plasma assessed as total radioactivity at 2 mg, iv administered as bolus infusion for 2 to 5 mins by LC-MS/MS analysis/liquid scintillation counting; type: ADME, organism-based; settings: in vivo
# In short: (§4)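 Six patients with advanced solid tumours got one ~2 mg (~80 µCi) 14C-eribulin IV bolus over 2-5 min. Venous blood was drawn into lithium heparin pre-dose, at end of infusion and 5 min-168 h after, then spun 2,000 g, 4 °C, 15 min. Plasma was counted in duplicate by LSC with quench correction. Non-compartmental analysis; dose-normalised values use actual administered dose.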
# [13] = Drug excretion in cancer patient urine at 80 uCi, iv administered as bolus infusion for 2 to 5 mins after 312 hrs by liquid scintillation counting; type: ADME, organism-based; settings: human, in vivo
# In short: (§5)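 Patients had one ~2 mg (~80 µCi) 14C-eribulin IV bolus over 2-5 min. Urine was pooled over 6 h periods to 48 h, then every 24 h. All faeces were collected and homogenised. Collection ran to day 8, or longer until daily recovery was <1% of administered activity (faeces up to 312 h). Faeces were solubilised and decolourised, then LSC counted with quench correction, as percentage of administered activity.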
# Homo sapiens [14] = test: AUC (0 to t) in cancer patient assessed as total radioactivity at 2 mg, iv administered as bolus infusion for 2 to 5 mins by LC-MS/MS analysis/liquid scintillation counting; type: ADME, organism-based, Plasma; settings: in vivo; in short: as §4
# Homo sapiens [15] = test: Dose-normalized AUC (0 to t) in cancer patient plasma assessed as total radioactivity at 2 mg, iv administered as bolus infusion for 2 to 5 mins by LC-MS/MS analysis/liquid scintillation counting; type: ADME, organism-based; settings: in vivo; in short: as §4
# Homo sapiens [16] = test: Toxicity against cancer patient assessed as mortality at 80 uCi, iv administered as bolus infusion for 2 to 5 mins; type: organism-based; settings: in vivo
# [17] = Drug excretion in cancer patient feces at 80 uCi, iv administered as bolus infusion for 2 to 5 mins after 168 hrs by liquid scintillation counting; type: ADME, organism-based; settings: human, in vivo; in short: as §5
# [18] = Drug excretion in cancer patient feces at 80 uCi, iv administered as bolus infusion for 2 to 5 mins after 312 hrs by liquid scintillation counting; type: ADME, organism-based; settings: human, in vivo; in short: as §5
# Homo sapiens [19] = test: Terminal half life in cancer patient assessed as total radioactivity at 2 mg, iv administered as bolus infusion for 2 to 5 mins by LC-MS/MS analysis/liquid scintillation counting; type: ADME, organism-based; settings: in vivo; in short: as §4
# [20] = Drug excretion in cancer patient urine at 80 uCi, iv administered as bolus infusion for 2 to 5 mins after 168 hrs by liquid scintillation counting; type: ADME, organism-based; settings: human, in vivo; in short: as §5
# Homo sapiens [21] = test: AUC (0 to infinity) in cancer patient assessed as total radioactivity at 2 mg, iv administered as bolus infusion for 2 to 5 mins by LC-MS/MS analysis/liquid scintillation counting; type: ADME, organism-based, Plasma; parameters: dose 2 mg, time infinity, route intravenous; settings: in vivo; in short: as §4
# Homo sapiens [22] = test: Toxicity against cancer patient assessed as severe adverse event at 80 uCi, iv administered as bolus infusion for 2 to 5 mins; type: organism-based; settings: in vivo
# Homo sapiens [23] = test: Dose-normalized AUC (0 to infinity) in cancer patient plasma assessed as total radioactivity at 2 mg, iv administered as bolus infusion for 2 to 5 mins by LC-MS/MS analysis/liquid scintillation counting; type: ADME, organism-based; settings: in vivo; in short: as §4
# Homo sapiens [24] = test: Cmax in cancer patient plasma assessed as total radioactivity at 2 mg, iv administered as bolus infusion for 2 to 5 mins by LC-MS/MS analysis/liquid scintillation counting; type: ADME, organism-based; parameters: dose 2 mg, route intravenous; settings: in vivo; in short: as §4
smiles,measurement,setting,value
C=C1C[C@@H]2CC[C@@]34C[C@H]5O[C@H]6[C@@H](O3)[C@H]3O[C@H](CC[C@@H]3O[C@H]6[C@H]5O4)CC(=O)C[C@@H]3[C@@H](OC)[C@@H](C[C@H](O)CN)O[C@H]3C[C@H]3O[C@@H](CC[C@@H]1O2)C[C@@H](C)C3=C.CS(=O)(=O)O [ERIBULIN MESYLATE],Drug excretion,Homo sapiens [1],68%
same,AUC/dose,Homo sapiens [2],328 ng·h/mL/mg
same,clearance,[3],65.5 mL/min
same,AUCt/dose,Homo sapiens [4],301 ng·h/mL/mg
same,half-life,[5],36 h
same,Vz/F,Homo sapiens [6],247 L
same,Drug excretion,Homo sapiens [7],68.6%
same,CL renal,[8],5 mL/min
same,dose excreted at 72 h,[9],5%
same,Cmax/dose,Homo sapiens [10],222 ng/mL/mg
same,dose excreted at 72 h,[11],7%
C=C1C[C@@H]2CC[C@@]34C[C@H]5O[C@H]6[C@@H](O3)[C@H]3O[C@H](CC[C@@H]3O[C@H]6[C@H]5O4)CC(=O)C[C@@H]3[C@@H](OC)[C@@H](C[C@H](O)CN)O[C@H]3C[C@H]3O[C@@H](CC[C@@H]1O2)C[C@@H](C)C3=C.CC(=O)O,Cmax/dose,Homo sapiens [12],224 ngequiv/ml/mg
same,Drug excretion,[13],8.9%
same,AUCt,Homo sapiens [14],568 ng.Eq.hr/ml
same,AUCt/dose,Homo sapiens [15],269 ngequiv.hr/ml/mg
same,Activity,Homo sapiens [16],Non-toxic
same,Drug excretion,[17],77.6%
same,Drug excretion,[18],81.5%
same,beta t1/2,Homo sapiens [19],42.3 h
same,Drug excretion,[20],8.9%
same,AUC,Homo sapiens [21],753 ng.Eq.hr/ml
same,Activity,Homo sapiens [22],Non-toxic
same,AUC/dose,Homo sapiens [23],357 ngequiv.hr/ml/mg
same,Cmax,Homo sapiens [24],449 ng.Eq/ml
